Columns and labels:
[1] = tested on: Rattus norvegicus; experiment: Mean excretion of sodium in conscious rats at a dose of 100 mg/kg given orally; assay type: ADME, organism-based; design: dose 100 mg/kg, route oral; conditions: in vivo, po
How it was run: (§1)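 Male Sprague-Dawley rats, about 160 g, fasted 24 h and water withheld 1 1/2 h beforehand; food and water withheld during the test. Dosing by gavage with 25 mL/kg 0.9% saline containing 0.5% (carboxymethyl)cellulose, agent dissolved or suspended. Three cages of two rats each per dose, held in metabolism cages. Urine collected over 5 h. Volume given in mL, Na+ in mequiv. Significance versus control at P < 0.05.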

[2] = Diuretic activity at 40 mg/kg (screening dose-84.7 umol/kg) in […] in a two stage experiment; T/C1.2 = urine vol of treated rats / urine vol of control rats; assay type: functional
How it was run: (§2)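 40 mg/kg given by gavage in 25 mL/kg 0.9% saline with 0.5% (carboxymethyl)cellulose. Four rats per agent, two per metabolism cage; 20 controls; 5 h urine. T/C = treated/control urine volume. Stage-1 T/C of 1.66 or more leads to stage 2; product T/C1·T/C2 of 3.34 or more counts as active.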

[3] = tested on: Rattus norvegicus; experiment: Mean excretion of sodium in conscious rats at a dose of 3.0 mg/kg given orally; assay type: ADME, organism-based; design: dose 3 mg/kg, route oral; conditions: in vivo, po; how it was run: as §1
[4] = tested on: Rattus norvegicus; experiment: Mean excretion of potassium in conscious rats at a dose of 3.0 mg/kg given orally; assay type: ADME, organism-based; design: dose 3 mg/kg, route oral; conditions: in vivo, po
How it was run: (§3)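 Secondary dose-response in male Sprague-Dawley rats (~160 g), fasted and hydrated as in the primary screen. Oral gavage at 0.3-100 mg/kg in 25 mL/kg saline/0.5% CMC, three cages of two rats per dose. Urine collected 5 h; Na, K, Cl, HCO3 measured. Values are mean excretion (mequiv), compared with controls at P < 0.05.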

[5] = organism: Rattus norvegicus; experiment: […]; assay type: ADME, organism-based, Urine; design: dose 100 mg/kg, route oral; conditions: in vivo, po, 100 mg/kg; how it was run: as §1
[6] = tested on: Rattus norvegicus; experiment: Mean excretion of Cl- in conscious rats at a dose of 0.3 mg/kg given orally; assay type: ADME, organism-based, Urine; design: dose 0.3 mg/kg, route oral; conditions: in vivo, po
How it was run: (§4)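 Dose-response test in male Sprague-Dawley rats of about 160 g, fasted 24 h, with water withheld 1½ h before and during the test. Each rat got a single gavage of 25 mL/kg 0.9% saline with 0.5% carboxymethylcellulose carrying the agent (0.3–100 mg/kg range). Rats were housed two per metabolism cage, and urine was collected for 5 h. Mean urine volume (mL) was compared with controls (P < 0.05).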

[7] = tested on: Rattus norvegicus; experiment: Mean excretion of potassium in conscious rats at a dose of 0.3 mg/kg given orally; assay type: ADME, organism-based; design: dose 0.3 mg/kg, route oral; conditions: in vivo, po; how it was run: as §3
[8] = organism: Rattus norvegicus; experiment: […]; assay type: ADME, organism-based, Urine; design: dose 3 mg/kg, route oral; conditions: in vivo, po, 3 mg/kg; how it was run: as §1
[9] = organism: Rattus norvegicus; experiment: […]; assay type: ADME, organism-based, Urine; design: dose 30 mg/kg, route oral; conditions: in vivo, po, 30 mg/kg; how it was run: as §1
[10] = tested on: Rattus norvegicus; experiment: Mean excretion of potassium in conscious rats at a dose of 1.0 mg/kg given orally; assay type: ADME, organism-based; design: dose 1 mg/kg, route oral; conditions: in vivo, po; how it was run: as §3
[11] = tested on: Rattus norvegicus; experiment: Mean excretion of chloride in conscious rats at a dose of 3.0 mg/kg given orally; assay type: ADME, organism-based; design: dose 3 mg/kg, route oral; conditions: in vivo, po; how it was run: as §3
[12] = tested on: Rattus norvegicus; experiment: Mean excretion of potassium in conscious rats at a dose of 10 mg/kg given orally; assay type: ADME, organism-based; design: dose 10 mg/kg, route oral; conditions: in vivo, po; how it was run: as §3
[13] = tested on: Rattus norvegicus; experiment: Mean excretion of sodium in conscious rats at a dose of 10 mg/kg given orally; assay type: ADME, organism-based; design: dose 10 mg/kg, route oral; conditions: in vivo, po; how it was run: as §1
[14] = organism: Rattus norvegicus; experiment: […]; assay type: ADME, organism-based, Urine; design: dose 0.3 mg/kg, route oral; conditions: in vivo, po, 0.3 mg/kg; how it was run: as §4
[15] = organism: Rattus norvegicus; experiment: […]; assay type: ADME, organism-based, Urine; design: dose 10 mg/kg, route oral; conditions: in vivo, po, 10 mg/kg; how it was run: as §1
[16] = Diuretic activity at 40 mg/kg (screening dose 84.7 umol/kg) in […] in a one stage experiment; T/C = urine vol of treated rats / urine vol of control rats; assay type: functional; how it was run: as §2
[17] = tested on: Rattus norvegicus; experiment: Mean excretion of chloride in conscious rats at a dose of 100 mg/kg given orally; assay type: ADME, organism-based; design: dose 100 mg/kg, route oral; conditions: in vivo, po; how it was run: as §3
[18] = tested on: Rattus norvegicus; experiment: Mean excretion of chloride in conscious rats at a dose of 1.0 mg/kg given orally; assay type: ADME, organism-based; design: dose 1 mg/kg, route oral; conditions: in vivo, po; how it was run: as §3
[19] = organism: Rattus norvegicus; experiment: […]; assay type: ADME, organism-based, Urine; design: dose 1 mg/kg, route oral; conditions: in vivo, po, 1 mg/kg; how it was run: as §4
[20] = tested on: Rattus norvegicus; experiment: Mean excretion of potassium in conscious rats at a dose of 100 mg/kg given orally; assay type: ADME, organism-based; design: dose 100 mg/kg, route oral; conditions: in vivo, po; how it was run: as §3
[21] = tested on: Rattus norvegicus; experiment: Mean excretion of […] in conscious rats at a dose of 1.0 mg/kg given orally; assay type: ADME, organism-based; design: dose 1 mg/kg, route oral; conditions: in vivo, po; how it was run: as §1
[22] = tested on: Rattus norvegicus; experiment: Mean excretion of sodium in conscious rats at a dose of 0.3 mg/kg given orally; assay type: ADME, organism-based; design: dose 0.3 mg/kg, route oral; conditions: in vivo, po; how it was run: as §1
[23] = tested on: Rattus norvegicus; experiment: Mean excretion of chloride in conscious rats at a dose of 10 mg/kg given orally; assay type: ADME, organism-based; design: dose 10 mg/kg, route oral; conditions: in vivo, po; how it was run: as §3
[24] = tested on: Rattus norvegicus; experiment: Mean excretion of potassium in conscious rats at a dose of 30 mg/kg given orally; assay type: ADME, organism-based; design: dose 30 mg/kg, route oral; conditions: in vivo, po; how it was run: as §3
[25] = tested on: Rattus norvegicus; experiment: Mean excretion of sodium in conscious rats at a dose of 30 mg/kg given orally; assay type: ADME, organism-based; design: dose 30 mg/kg, route oral; conditions: in vivo, po; how it was run: as §1
[26] = tested on: Rattus norvegicus; experiment: Mean excretion of chloride in conscious rats at a dose of 30 mg/kg given orally; assay type: ADME, organism-based; design: dose 30 mg/kg, route oral; conditions: in vivo, po; how it was run: as §3
[27] = Diuretic activity at 40 mg/kg (screening dose 88.2 umol/kg) in […] in a one stage experiment; T/C = urine vol of treated rats / urine vol of control rats; assay type: functional; how it was run: as §2
[28] = Diuretic activity at 40 mg/kg (screening dose-88.2 uM/Kg) in […] in a two stage experiment; T/C1.2 = urine vol of treated rats / urine vol of control rats; assay type: functional; how it was run: as §2
[29] = Diuretic activity at 40 mg/kg (screening dose-97.3 umol/kg) in […] in a one stage experiment; T/C = urine vol of treated rats / urine vol of control rats; assay type: functional; how it was run: as §2
[30] = Diuretic activity at 40 mg/kg (screening dose-97.3 umol/kg) in […] in a two stage experiment; T/C1.2 = urine vol of treated rats / urine vol of control rats; assay type: functional; how it was run: as §2
[31] = Diuretic activity at 40 mg/kg (screening dose-61.6 umol/kg) in […] in a one stage experiment; T/C = urine vol of treated rats / urine vol of control rats; assay type: functional; how it was run: as §2

SMILES | Mean excretion of Na+ [1] [m equiv] | Mean excretion of Na+ [3] [m equiv] | Mean excretion of K+ [4] [m equiv] | Mean urine volume [5] [mL] | Mean excretion of Cl- [6] [m equiv] | Mean excretion of K+ [7] [m equiv] | Mean urine volume [8] [mL] | Mean urine volume [9] [mL] | Mean excretion of K+ [10] [m equiv] | Mean excretion of Cl- [11] [m equiv] | Mean excretion of K+ [12] [m equiv] | Mean excretion of Na+ [13] [m equiv] | Mean urine volume [14] [mL] | Mean urine volume [15] [mL] | Mean excretion of Cl- [17] [m equiv] | Mean excretion of Cl- [18] [m equiv] | Mean urine volume [19] [mL] | Mean excretion of K+ [20] [m equiv] | Mean excretion of Na+ [21] [m equiv] | Mean excretion of Na+ [22] [m equiv] | also measured
CN(C)CC(c1ccccc1Cl)c1nnc2n1-c1ccc(Cl)cc1C(c1ccccc1)=NC2 (centres undefined) | 1.76 | 0.81 | 0.22 | 9.85 | 1.08 | 0.25 | 4.67 | 6.73 | 0.24 | 0.84 | 0.21 | 1.03 | 5.36 | 5.37 | 1.69 | 0.93 | 4.54 | 0.22 | 0.93 | 1 | T/C 1.2 [2]: 3.77; T/C 1 [16]: 1.67; Mean excretion of Cl- [23]: 1.13 m equiv; Mean excretion of K+ [24]: 0.16 m equiv; Mean excretion of Na+ [25]: 1.22 m equiv; Mean excretion of Cl- [26]: 1.21 m equiv
CSc1ccc2c(c1)C(c1ccccc1)=NCc1nnc(C(CN(C)C)c3ccccc3)n1-2 (centres undefined) | 2.52 | 0.91 | 0.36 | 14.14 | 0.76 | 0.31 | 5.2 | 10.39 | 0.31 | 0.9 | 0.23 | 1.39 | 3.92 | 6.83 | 2.17 | 0.89 | 5.12 | 0.28 | 0.94 | 0.88 | T/C 1 [27]: 2.29; Mean excretion of Cl- [23]: 1.28 m equiv; Mean excretion of K+ [24]: 0.25 m equiv; T/C 1.2 [28]: 6.6; Mean excretion of Na+ [25]: 1.87 m equiv; Mean excretion of Cl- [26]: 1.69 m equiv
CN(C)CCc1nnc2n1-c1ccc(Br)cc1C(c1ccccn1)=NC2 | 1.26 | 0.79 | 0.39 | 11.02 | 0.81 | 0.38 | 5.53 | 8.05 | 0.32 | 0.84 | 0.33 | 0.77 | 5.94 | 5.63 | 1.21 | 0.7 | 4.69 | 0.41 | 0.6 | 0.74 | T/C 1 [29]: 1.75; T/C 1.2 [30]: 3.46; Mean excretion of Cl- [23]: 0.81 m equiv; Mean excretion of K+ [24]: 0.37 m equiv; Mean excretion of Na+ [25]: 1.03 m equiv; Mean excretion of Cl- [26]: 1.05 m equiv
Clc1ccc2c(c1)C(c1ccccc1)=NCc1nnc(C(CN3CCN(c4ccccc4)CC3)c3ccccc3)n1-2.O=C(O)C(=O)O (centres undefined) |  |  |  |  |  |  |  |  |  |  |  |  |  |  |  |  |  |  |  |  | T/C 1 [31]: 0.95
